Yeast lifespan up – compounds extending yeast replicative lifespan, primary screen, S. cerevisiae, OD615; S. cerevisiae growth with nicotinamide; deaD strain in restrictive glucose medium; 0.68% of 130,000 active; AID 775, 2007; inhibition of the nicotinamide effect, % at 10 µM;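 active = inhibition above a set limit, placed 3 SD over the median of all compounds, cut at about 26% in these data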
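assay system = DeaD-strain S. cerevisiae | buffer or medium = restrictive glucose medium | reagent = 1.5 mM nicotinamide | compound = 10 µM single point, 0.25% DMSO | incubation = 48 h compound exposure at 30 °C, humidified | signal = OD615 measurement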
BB579 growth dn – growth inhibitors of yeast BB579 in restrictive medium, primary screen, yeast lifespan-shortening project, S. cerevisiae | inhibition, % at 10 µM | OD615, 48 h | AID 804, 2007 | 0.51% of 140,000 active;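 active = inhibition above a set limit, 3 SD over the mean compound inhibition, cut at about 44% in these data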
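System: DeaD yeast strain BB579; buffer or medium: CSMM-D dextrose restrictive medium; technique: OD at 615 nm; schedule: 4 h cell preincubation, 48 h compound exposure, 30 °C humidified; doses: single 10 µM dose; controls: amphotericin B 10 µg/mL, positive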
SDO1 yeast rescue – growth rescue of sdo1-depleted yeast, primary screen, S. cerevisiae, bone marrow failure model | 0.21% of 140,000 active | z-score at 10 µM | AID 817, 2007 | S. cerevisiae sdo1-depleted JHY4D growth rescue, OD600 30 h; active compounds read high; pdr5 snq2 efflux-pump mutant strain;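 active = z-score above 3 at both the 24 hr and the 30 hr optical density reads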
RAM network inh – inhibitors of the yeast RAM network, primary screen, dse1pr::URA3 reporter, 5-FOA selection | S. cerevisiae dse1pr::URA3 reporter, 5-FOA growth OD615, 2 d; analog-sensitive cbk1-as2 kinase mutant strain | inhibition, % at 50 µM | 1.8% of 190,000 active | AID 868, 2007;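 active = inhibition above a set limit, 3 SD over mean compound inhibition, cut at about 8.4% in these data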;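 note: inhibition rescues growth on 5-FOA so higher OD means more RAM inhibition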
RAM 5-FOA – 5-FOA growth of efflux-deficient control yeast, dose response, counter-screen for RAM network inhibitor project, S. cerevisiae, OD615; shares compounds with RAM network inh; S. cerevisiae efflux-deficient reporter strain, 5-FOA growth OD615, 2 days; max inhibition, %; 1,200 tested, under 10 active; AID 1305, 2008; call rule not given here
A number is an active result; . = inactive; / = no result given. In the library only some 2.7% were active in any assay of this set; here they are far more common.

SMILES	Yeast lifespan up	BB579 growth dn	SDO1 yeast rescue	RAM network inh	RAM 5-FOA
CCOC(=O)c1nonc1NC(C)=O	/	.	.	.	/
Cc1ccc(S(=O)(=O)NCCC(c2ccccc2)c2ccco2)cc1 (stereo not drawn)	.	.	.	14.3	.
Cc1ccc(S(=O)(=O)Nc2nc3ccccc3nc2NCc2ccc3c(c2)OCO3)cc1C	.	.	.	.	/
N#CCCCSc1nnc(-c2ccc(Cl)cc2)n1-c1ccccc1	.	.	.	15.4	.
Cc1cc(C(=O)NP(=O)(N2CC(C)OC(C)C2)N2CC(C)OC(C)C2)c(C)n1C1CC1 (stereo not drawn)	/	/	/	.	/
O=C(CN1CCN(Cc2ccccc2)CC1)N1CCCCCC1	/	/	/	.	/
COc1ccc(C)cc1NC(=O)C1CCCN(S(=O)(=O)c2cnc[nH]2)C1 (stereo not drawn)	.	.	.	.	/
COc1ccc(N(CC(=O)Nc2ccc(C(N)=O)cc2)S(=O)(=O)c2ccc(C)c([N+](=O)[O-])c2)cc1	/	/	/	.	/
COCCCNC(=O)c1cc(S(=O)(=O)N2CCOCC2)ccc1SCc1cccc(OC)c1OC	/	/	/	.	/
O=C(Nc1ccccc1Cc1ccccc1)c1oc2ccccc2c1COc1ccccc1	.	.	.	11.8	.
COc1ccccc1NS(=O)(=O)c1ccc(N/N=C(\C)C(C)C)c([N+](=O)[O-])c1	.	.	.	.	/
O=C(O)c1ccc(C(=O)c2ccc3c(c2)C(=O)N(CC2CCCO2)C3=O)cc1 (stereo not drawn)	/	/	/	.	/
COc1ccc(C(C)=O)cc1COC(=O)c1ccc2c(c1)OCO2	.	.	.	.	/
CCc1ccc(N2C(=O)CN(Cc3sccc3C)C2=S)cc1	/	/	/	.	/
CCNc1ccc2noc3c2c1C(=O)c1ccccc1-3	/	.	.	19.9	.
COc1ccc2c(CC(=O)OCC(=O)Nc3cc(C)c(C)cc3[N+](=O)[O-])coc2c1	.	.	.	12.2	.
CCOC(=O)c1c(NC(=O)CSc2nnc(Cc3ccccc3)o2)sc(C)c1C	/	.	.	14	.
C=CCOc1c(Br)cc(CNc2ccc(NC(=O)C(C)C)c(OC)c2)cc1OCC	.	.	.	12.0	.
COCCNc1nc(SCc2ccccc2)nc2sc3c(c12)CCC3	.	.	.	14.2	.
COc1cc(C=C(C(C)=O)C(C)=O)ccc1O	.	.	.	.	/
CCOC(=O)C(=Cc1ccc(OCc2ccc([N+](=O)[O-])cc2)c(OC)c1)C(=O)OCC	.	.	.	16	.
COc1ccc(OC)c(-c2cc(C(=O)N3CCN(c4ncccn4)CC3)c3ccccc3n2)c1	.	.	.	.	/
CCn1cc(CN2N=C(C)CC2c2ccccc2)c(C)n1 (stereo not drawn)	/	/	/	.	/
Cc1ccccc1S(=O)(=O)/N=C(/c1ccccc1)N1CCOCC1	/	/	/	.	/
N#C/C(=C\c1c[nH]c2ccccc12)C(=O)Nc1ncc(Cc2ccc(Cl)cc2Cl)s1	.	.	.	14	.
SMILES	Yeast lifespan up	BB579 growth dn	SDO1 yeast rescue	RAM network inh	RAM 5-FOA
Cc1ccccc1OCC(=O)NNC(=S)NC(=O)c1ccccc1[N+](=O)[O-]	.	.	.	.	/
O=C(NCCc1ccccc1)c1oc2ccccc2c1COc1ccccc1	.	.	.	18.7	.
COc1ccc(CN(Cc2cc3cc(C)ccc3[nH]c2=O)C(=O)N(C)C)cc1	.	.	.	.	/
CON/C=C(\C=Nc1ccc(C(F)(F)F)cc1)c1ncc(C(F)(F)F)cc1Cl	.	.	.	13	.
COc1ccccc1C(=O)NCC(=O)N/N=C/c1cccc(Cl)c1	/	/	/	.	/
CCCCOC(=O)c1ccc(NC(=O)/C=C/c2cccs2)cc1	.	.	.	15	.
S=C(c1ccc(-c2ccccc2Cl)o1)N1CCOCC1	.	.	.	12	.
CC(=O)OCC(=O)Nc1ccccc1C	/	/	/	.	/
O=C(COC(=O)CNC(=O)c1ccccc1)Nc1ccc(F)c([N+](=O)[O-])c1	/	/	/	.	/
Cn1cnnc1SCC(=O)Nc1cc(S(=O)(=O)N2CCCCCC2)ccc1Cl	.	.	.	.	/
COc1ccc(C(=O)CSc2nc(C(C)(C)C)nc3ccccc23)cc1	/	/	/	12.9	.
COc1ccc(S(=O)(=O)N(Cc2ccccc2)Cc2nc(-c3ccccc3)no2)cc1	.	.	.	11	.
CCCS(=O)(=O)c1c(S(=O)(=O)CCC)c2c(N)cccn2c1C(=O)c1ccc(Br)cc1	/	.	.	12.7	.
COc1ccc(C(=O)NC(=S)NCc2ccccc2)cc1	.	.	.	.	/
COc1cccc(C(=O)NN2C(=O)C3C4C=CC(O4)C3C2=O)c1 (stereo not drawn)	.	.	.	.	/
O=C(CCC1CCCCC1)NCc1ccccn1	.	.	.	.	/
COC(=O)c1ccccc1C(=O)N1CCCC(CCC(=O)NCc2ccc(F)c(F)c2)C1 (stereo not drawn)	/	/	/	.	/
Cc1ccc(-n2c(O)c(/C=N/c3ncn[nH]3)c3ccccc3c2=O)cc1	/	/	/	12	.
CC(=O)c1ccc(OC(=O)CCN2c3ccccc3Sc3ccccc32)cc1	.	.	.	11	.
CCOc1ccc(/C=C/C(O)=C2/C(=O)N(C)C3(C)CC2c2ccccc2O3)cc1OC (stereo not drawn)	/	/	/	11	.
CC(C)CSc1nc(N2CCOCC2)c2c(c1C#N)CC(C)(C)SC2	.	.	.	22	.
Clc1ccc(-c2nnc(CSc3nnc(-c4cccs4)o3)o2)cc1	.	.	.	13	.
Cc1ccc(NC(=O)COc2ccc(CCO)cc2-n2nc3ccccc3n2)cc1C	.	.	.	11.8	.
COc1ccc(-c2csc(NC(=O)c3cc(=O)c4ccccc4o3)n2)cc1OC	/	/	/	.	/
COc1ccc(Cc2nc(-c3ccc(-n4cccc4)cc3)no2)cc1OC	.	.	.	12	.
SMILES	Yeast lifespan up	BB579 growth dn	SDO1 yeast rescue	RAM network inh	RAM 5-FOA
COc1ccc(CCC(=O)N/N=C\c2cccs2)cc1	/	/	/	.	/
N#CC(c1ccc(F)cc1)c1ccc(C(=O)c2ccccc2)cc1 (stereo not drawn)	.	.	.	16.5	.
CCCC(CCC)=NNc1ccc(S(=O)(=O)Nc2ccccc2OC)cc1[N+](=O)[O-]	.	.	.	16.1	.
O=C(O)C1Nc2c(O)cccc2C2C=CCC12 (stereo not drawn)	.	.	.	.	/
O=C(CNS(=O)(=O)c1cccc(Cl)c1)OCc1csc(-c2ccccc2)n1	.	.	.	.	/
CCc1ccccc1NS(=O)(=O)c1ccc2[nH]cc(C(=O)NCC3CCCO3)c(=O)c2c1 (stereo not drawn)	.	.	.	.	/
Cc1ccc(CS/C(Nc2ccccc2C)=C(\C#N)C(=O)NCc2ccco2)c(C)c1	.	.	.	13.0	.
COc1cccc(CNC(=O)CNC(=S)N(Cc2ccccc2)Cc2ccccc2F)c1	/	/	/	12.3	.
CC(C)C(C(=O)O)N1C(=O)/C(=C/C=C/c2ccco2)SC1=S (stereo not drawn)	.	.	.	.	/
CCC(=O)c1c(NC(CC)CO)cc(C)oc1=O (stereo not drawn)	/	/	/	.	/
COc1ccc(C(=O)/C=C/C(=O)N(CC(=O)NCCC(C)C)Cc2cccs2)c(O)c1	/	/	/	12	.

Bioassay records deposited in PubChem by several laboratories.
